# ChEMBL document CHEMBL1132282, “Discovery of novel non-peptide CCR1 receptor antagonists” (J Med Chem, 1999)
# Key:
# [1] = molecular target: T1, C-C chemokine receptor type 1 (Homo sapiens, UniProt P32246); test: Inhibition of [125I]-MIP-1 alpha binding to recombinant human C-C chemokine receptor type 1 expressed in HEK293 cells; assay type: cell-based
# T1 sequence (P32246 whole entry): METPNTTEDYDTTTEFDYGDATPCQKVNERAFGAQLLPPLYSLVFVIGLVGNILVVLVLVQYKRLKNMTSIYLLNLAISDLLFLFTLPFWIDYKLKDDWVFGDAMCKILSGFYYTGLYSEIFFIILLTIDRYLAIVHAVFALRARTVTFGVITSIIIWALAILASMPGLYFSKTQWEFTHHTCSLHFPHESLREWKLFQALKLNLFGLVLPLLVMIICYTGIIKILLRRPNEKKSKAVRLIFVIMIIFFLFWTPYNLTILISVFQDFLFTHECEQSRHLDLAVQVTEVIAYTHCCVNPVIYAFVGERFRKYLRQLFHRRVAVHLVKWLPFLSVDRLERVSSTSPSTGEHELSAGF
# [2] = molecular target: T2, C-C chemokine receptor type 1 (Homo sapiens) (UniProt P32246); test: Inhibition of [125I]-MIP-1 alpha binding to recombinant human C-C chemokine receptor type 1 expressed in HEK293 cells at 10 uM concentration; assay type: cell-based
# T2 sequence (whole entry): T1 sequence (P32246 whole entry)
# [3] = molecular target: T1, C-C chemokine receptor type 1; test: Inhibition of MIP-1-alpha-induced intracellular calcium mobilization in HEK293 cells expressing human CCR1 receptor; assay type: functional, cell-based
# How it was run: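 HEK-293 cells overexpressing human CCR1 plated at 80 000 cells/well on poly-D-lysine, cultured one day, loaded with 4 μM Fluo-3 for 1 h at 37 °C in HBSS/Hepes with probenecid, then washed. Compound pretreatment 10 min at 37 °C, then 30 nM MIP-1α stimulation. FLIPR fluorescence read over 3 min at 37 °C. Six-concentration dose curves give IC50.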
Structure (SMILES),Ki [1],inhibition [2],IC50 [3]
N#CC(CCCN1CCC(O)(c2ccc(-c3ccccc3)cc2)CC1)(c1ccccc1)c1ccccc1,–,30%,–
N#CC1(CCCN2CCC(O)(c3ccc(Cl)cc3)CC2)c2ccccc2C[S+]([O-])c2ccccc21 (stereo in doubt; 6p),54 nM,–,–
Cn1cccc1C(C#N)CCCN1CCC(O)(c2ccc(Cl)cc2)CC1 (configuration not stated),429 nM,–,–
COC(=O)C(CCCN1CCC(O)(c2ccc(Cl)cc2)CC1)(c1ccccc1)c1ccccc1,406 nM,–,–
COC(=O)C(C#N)(CCCN1CCC(O)(c2ccc(Cl)cc2)CC1)c1ccccc1 (configuration not stated),53 nM,–,–
N#CC1(CCCN2CCC(O)(c3cccc(C(F)(F)F)c3)CC2)c2ccccc2CSc2ccccc21 (configuration not stated),623 nM,–,–
N#CC(CCCN1CCC(O)(c2ccc(Cl)cc2)CC1)(c1ccccc1)N1CCCCC1 (configuration not stated),130 nM,–,4800 nM
CN(C)c1ccc(C2(O)CCN(CCCC(C#N)(c3ccccc3)c3ccccc3)CC2)cc1,1160 nM,–,–
N#CC(CCCN1CCC(O)(c2ccc3ccccc3c2)CC1)(c1ccccc1)c1ccccc1,715 nM,–,–
N#CC(CCCN1CCC(O)(c2ccc(Cl)cc2)CC1)c1ccc2ccccc2c1 (configuration not stated),206 nM,–,7100 nM
COC(=O)C1(c2ccccc2)CCN(CCCC2(C#N)c3ccccc3Cc3ccccc32)CC1,–,62%,–
CCCCC1(O)CCN(CCCC(C#N)(c2ccccc2)c2ccccc2)CC1,4010 nM,–,–
N#CC1(CCCN2CCC(O)(c3ccc(Cl)cc3)CC2)c2ccccc2CSc2ccccc21 (configuration not stated),24 nM,–,7000 nM
N#CC1(CCCN2CCC(O)(c3ccc(F)cc3)CC2)c2ccccc2CSc2ccccc21 (configuration not stated),44 nM,–,3000 nM
N#CC(CCCCCN1CCC(O)(c2ccc(Cl)cc2)CC1)(c1ccccc1)c1ccccc1,99 nM,–,5600 nM
N#CC1(CCCN2CCC(O)(c3ccc(Cl)cc3)CC2)c2ccccc2COc2ccccc21 (configuration not stated),34 nM,–,7700 nM
N#CC(CCCN1CCC(O)(c2ccc(Cl)cc2)CC1)c1ccccn1 (configuration not stated),584 nM,–,–
N#CC1(CCCN2CCC(O)(Cc3ccccc3)CC2)c2ccccc2CSc2ccccc21 (configuration not stated),405 nM,–,–
N#CC(CCCN1CCC(O)(c2cccs2)CC1)(c1ccccc1)c1ccccc1,1020 nM,–,–

Structure (SMILES),Ki [1],inhibition [2],IC50 [3]
COc1ccc(C2(O)CCN(CCCC(C#N)(c3ccccc3)c3ccccc3)CC2)cc1,347 nM,–,–
N#CC1(CCCN2CCC(O)(c3ccc(Cl)cc3)CC2)c2ccccc2CCc2ccccc21,45 nM,–,7700 nM
N#CC1(CCCN2CCC(O)(c3ccccc3)CC2)c2ccccc2CSc2ccccc21 (configuration not stated),203 nM,–,–
N#CC(CCCN1CCC(O)(c2ccc(Cl)cc2)CC1)c1cccs1 (configuration not stated),128 nM,–,8400 nM
N#CC(CCCN1CCC(O)(c2ccc(Cl)cc2)CC1)(c1ccccc1)c1ccccc1 [BERLEX COMPOUND],52 nM,–,2500 nM
N#CC1(CCCN2CCC(O)(c3ccc(Br)cc3)CC2)c2ccccc2CSc2ccccc21 (configuration not stated),22 nM,–,–
N#CC1(CCCN2CCC(O)(c3ccc(Cl)cc3)CC2)c2ccccc2C=Cc2ccccc21,56 nM,–,5300 nM
N#CC(CCCN1CCCC(O)(c2ccc(F)cc2)C1)(c1ccccc1)c1ccccc1 (configuration not stated),–,0%,–
N#CC(CCCN1CCC(O)(c2ccc(Cl)cc2)CC1)c1cccc([N+](=O)[O-])c1 (configuration not stated),510 nM,–,–
N#CC(CCCN1CCC(O)(c2ccc(Cl)cc2)CC1)c1ccccc1F (configuration not stated),371 nM,–,–
N#CC(CCN1CCC(O)(c2ccc(Cl)cc2)CC1)(c1ccccc1)c1ccccc1,4060 nM,–,400 nM
N#CC1(CCCN2CCC(O)(c3ccc(Cl)cc3)CC2)c2ccccc2C[S+]([O-])c2ccccc21 (stereo in doubt; 6q),71 nM,–,–
Cc1ccccc1C1(O)CCN(CCCC2(C#N)c3ccccc3CSc3ccccc32)CC1 (configuration not stated),164 nM,–,–
OC1(c2ccc(Cl)cc2)CCN(CCCC(c2ccccc2)c2ccccc2)CC1,116 nM,–,8700 nM
N#CC(CCCN1CCC(O)(c2ccc(Cl)cc2)CC1)c1cccc2ccccc12 (configuration not stated),–,51%,–
N#CC1(CCCN2CCC(C(=O)O)(c3ccccc3)CC2)c2ccccc2Cc2ccccc21,–,15%,–
N#CC(CCCN1CCC(CO)(c2ccccc2)CC1)(c1ccccc1)c1ccccc1,7500 nM,–,–
CC(C#N)(CCCN1CCC(O)(c2ccc(Cl)cc2)CC1)c1ccccc1 (configuration not stated),460 nM,–,–
N#CC1(CCCN2CCC(O)(c3ccc(Cl)cc3)CC2)c2ccccc2Oc2ccccc21,234 nM,–,–

# The remaining lines, values ahead:
Ki [1],inhibition [2],IC50 [3],Structure (SMILES)
366 nM,–,–,N#CC(CCCN1CCC(O)(c2ccc(Cl)cc2)CC1)c1ccccc1Br (configuration not stated)
359 nM,–,–,COc1ccc(C(C#N)CCCN2CCC(O)(c3ccc(Cl)cc3)CC2)cc1 (configuration not stated)
906 nM,–,–,N#CC(CCCN1CCC(O)(c2ccccn2)CC1)(c1ccccc1)c1ccccc1
400 nM,–,–,N#CC(CCCN1CCC(O)(c2ccc(Cl)cc2)CC1)(c1ccccc1)C1CCCCC1 (configuration not stated)
9 nM,–,–,O=C(NCC(CCCN1CCC(O)(c2ccc(Cl)cc2)CC1)(c1ccccc1)c1ccccc1)NC1CCNCC1
54 nM,–,–,N#CC(CCCN1CCC(O)(c2ccc(Cl)cc2)CC1)c1ccccc1 (configuration not stated)
74 nM,–,1900 nM,COc1ccc(C(C#N)CCCN2CCC(O)(c3ccc(Cl)cc3)CC2)cc1Br (configuration not stated)
306 nM,–,–,N#CC(CCCN1CCC(O)(c2ccc(Cl)cc2)CC1)c1ccccc1Cl (configuration not stated)
206 nM,–,–,N#CC(CCCN1CCC(O)(c2cccnc2)CC1)(c1ccccc1)c1ccccc1
1000 nM,–,–,N#CC(CCCN1CCC(O)(c2ccc(Cl)cc2)CC1)c1cccnc1 (configuration not stated)
–,33%,–,N#CC(CCCN1CCC(O)(c2ccc(N)cc2)CC1)(c1ccccc1)c1ccccc1
1420 nM,–,–,CCOc1ccc(C(C#N)CCCN2CCC(O)(c3ccc(Cl)cc3)CC2)cc1 (configuration not stated)
93 nM,–,–,CCC(C#N)(CCCN1CCC(O)(c2ccc(Cl)cc2)CC1)c1ccccc1 (configuration not stated)
533 nM,–,–,N#CC(CCCN1CCC(O)(c2ccc(Cl)cc2)CC1)c1ccc(F)cc1 (configuration not stated)
153 nM,–,–,N#CC(CCCN1CCC(O)(c2ccc(C(F)(F)F)cc2)CC1)(c1ccccc1)c1ccccc1
33 nM,–,7000 nM,CCOC(=O)C(C#N)(CCCN1CCC(O)(c2ccc(Cl)cc2)CC1)c1ccccc1 (configuration not stated)
–,0%,–,N#CC(CCCN1CCC(O)(c2ccc(Cl)cc2)CC1)c1cccc(OCc2ccccc2)c1 (configuration not stated)
–,22%,–,N#CC(CCCN1CCC(O)(c2ccc(F)cc2)C1)(c1ccccc1)c1ccccc1 (configuration not stated)
125 nM,–,3200 nM,N#CCC(C#N)(CCCN1CCC(O)(c2ccc(Cl)cc2)CC1)c1ccccc1 (configuration not stated)
330 nM,–,–,N#CC(CCCN1CCC(O)(c2ccc(Cl)cc2)CC1)c1c(F)c(F)c(F)c(F)c1F (configuration not stated)
224 nM,–,–,N#CC1(CCCN2CCC(O)(c3ccc(Cl)c(C(F)(F)F)c3)CC2)c2ccccc2CSc2ccccc21 (configuration not stated)
236 nM,–,9800 nM,N#CC(CCCN1CCC(O)(c2ccc(Cl)cc2)CC1)c1ccsc1 (configuration not stated)
233 nM,–,–,N#CC(CCCN1CCC(O)(c2ccc(I)cc2)CC1)(c1ccccc1)c1ccccc1

Ki [1],inhibition [2],IC50 [3],Structure (SMILES)
790 nM,–,–,N#CC(CCCN1CCC(O)(c2ccc(Cl)cc2)CC1)c1ccccc1O (configuration not stated)
–,25%,–,N#CC(CCCN1CCC(O)(c2ccc(Cl)cc2)CC1)c1ccccc1C(F)(F)F (configuration not stated)
156 nM,–,9000 nM,N#CC(CCCN1CCC(O)(c2ccc(Cl)cc2)CC1)c1cccc(O)c1 (configuration not stated)
497 nM,–,–,COc1cc(C(C#N)CCCN2CCC(O)(c3ccc(Cl)cc3)CC2)cc(OC)c1OC (configuration not stated)
908 nM,–,–,N#CC(CCCN1CCC(O)(c2ccc(Cl)cc2)CC1)c1cccc(Oc2ccccc2)c1 (configuration not stated)
98 nM,–,5800 nM,N#Cc1ccccc1C(C#N)CCCN1CCC(O)(c2ccc(Cl)cc2)CC1 (configuration not stated)
–,46%,–,N#CC(CCCN1CCC(O)(c2ccc(Cl)cc2)CC1)c1ccccc1OCc1ccccc1 (configuration not stated)
1330 nM,–,–,N#CC(CCCN1CCC(O)(c2cc(Cl)cc(Cl)c2)CC1)(c1ccccc1)c1ccccc1
29 nM,–,–,N#CC1(CCCN2CCC(O)(c3ccc(Br)cc3)CC2)c2ccccc2Cc2ccccc21
8 nM,–,–,C[N+]1(CCCC(C#N)(c2ccccc2)c2ccccc2)CCC(O)(c2ccc(Cl)cc2)CC1 (configuration not stated)
51 nM,–,8300 nM,N#CC(CCCCl)(CCCN1CCC(O)(c2ccc(Cl)cc2)CC1)c1ccccc1 (configuration not stated)
136 nM,–,–,N#CC(CCCN1CCC(O)(c2ccc(F)cc2)CC1)(c1ccccc1)c1ccccc1
6 nM,–,1800 nM,C[N+]1(CCCC(c2ccccc2)c2ccccc2)CCC(O)(c2ccc(Cl)cc2)CC1 (configuration not stated)
92 nM,–,10900 nM,N#Cc1ccc(C2(O)CCN(CCCC(C#N)(c3ccccc3)c3ccccc3)CC2)cc1
22 nM,–,700 nM,C[N+]1(CCCC(C#N)c2ccc3ccccc3c2)CCC(O)(c2ccc(Cl)cc2)CC1 (configuration not stated)
32 nM,–,3300 nM,CN1C(=O)c2ccccc2C(C#N)(CCCN2CCC(O)(c3ccc(Cl)cc3)CC2)c2ccccc21 (configuration not stated)
244 nM,–,–,NCC(CCCN1CCC(O)(c2ccc(Cl)cc2)CC1)(c1ccccc1)c1ccccc1
3430 nM,–,–,N#CC(CCCN1CCC(O)(c2ccc(Cl)cc2)CC1)c1ccc(OCc2ccccc2)cc1 (configuration not stated)
385 nM,–,–,N#CC(CCCN1CCC(O)(c2cccc(Cl)c2)CC1)(c1ccccc1)c1ccccc1
78 nM,–,1600 nM,N#CC(CCCCN1CCC(O)(c2ccc(Cl)cc2)CC1)(c1ccccc1)c1ccccc1
463 nM,–,–,N#CC(CCCN1CCC(O)(c2ccc(Cl)cc2)CC1)c1ccc(Cl)cc1 (configuration not stated)
975 nM,–,–,N#CC(CCCN1CCC(O)(c2ccc(Cl)cc2)CC1)c1ccc(O)cc1 (configuration not stated)
